Results: ChEMBL document CHEMBL1139940, “2-Aryl-2-hydroxyethylamine substituted 4-oxo-4,7-dihydrothieno[2,3-b]pyridines as broad-spectrum inhibitors of human herpesvirus polymerases” (Bioorg Med Chem Lett, 2007)
≈ marks a conversion by molar mass, not a printed value.

Legend:
Human betaherpesvirus 5 = assay: Antiviral activity against HCMV Davis in HFF cells by plaque reduction assay; assay type: functional, organism-based; details: Human betaherpesvirus 5, Davis
Outline: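 Plaque reduction in human foreskin fibroblasts infected with Davis strain; values are means of at least two experiments, SD given.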

[1] = biological target: T1, DNA polymerase catalytic subunit (Human cytomegalovirus (strain AD169) (HHV-5) (Human herpesvirus 5), UniProt P08546); assay: Inhibition of HCMV DNA polymerase by scintillation proximity assay; set-up: species or system Human betaherpesvirus 5
T1 sequence (P08546 whole entry): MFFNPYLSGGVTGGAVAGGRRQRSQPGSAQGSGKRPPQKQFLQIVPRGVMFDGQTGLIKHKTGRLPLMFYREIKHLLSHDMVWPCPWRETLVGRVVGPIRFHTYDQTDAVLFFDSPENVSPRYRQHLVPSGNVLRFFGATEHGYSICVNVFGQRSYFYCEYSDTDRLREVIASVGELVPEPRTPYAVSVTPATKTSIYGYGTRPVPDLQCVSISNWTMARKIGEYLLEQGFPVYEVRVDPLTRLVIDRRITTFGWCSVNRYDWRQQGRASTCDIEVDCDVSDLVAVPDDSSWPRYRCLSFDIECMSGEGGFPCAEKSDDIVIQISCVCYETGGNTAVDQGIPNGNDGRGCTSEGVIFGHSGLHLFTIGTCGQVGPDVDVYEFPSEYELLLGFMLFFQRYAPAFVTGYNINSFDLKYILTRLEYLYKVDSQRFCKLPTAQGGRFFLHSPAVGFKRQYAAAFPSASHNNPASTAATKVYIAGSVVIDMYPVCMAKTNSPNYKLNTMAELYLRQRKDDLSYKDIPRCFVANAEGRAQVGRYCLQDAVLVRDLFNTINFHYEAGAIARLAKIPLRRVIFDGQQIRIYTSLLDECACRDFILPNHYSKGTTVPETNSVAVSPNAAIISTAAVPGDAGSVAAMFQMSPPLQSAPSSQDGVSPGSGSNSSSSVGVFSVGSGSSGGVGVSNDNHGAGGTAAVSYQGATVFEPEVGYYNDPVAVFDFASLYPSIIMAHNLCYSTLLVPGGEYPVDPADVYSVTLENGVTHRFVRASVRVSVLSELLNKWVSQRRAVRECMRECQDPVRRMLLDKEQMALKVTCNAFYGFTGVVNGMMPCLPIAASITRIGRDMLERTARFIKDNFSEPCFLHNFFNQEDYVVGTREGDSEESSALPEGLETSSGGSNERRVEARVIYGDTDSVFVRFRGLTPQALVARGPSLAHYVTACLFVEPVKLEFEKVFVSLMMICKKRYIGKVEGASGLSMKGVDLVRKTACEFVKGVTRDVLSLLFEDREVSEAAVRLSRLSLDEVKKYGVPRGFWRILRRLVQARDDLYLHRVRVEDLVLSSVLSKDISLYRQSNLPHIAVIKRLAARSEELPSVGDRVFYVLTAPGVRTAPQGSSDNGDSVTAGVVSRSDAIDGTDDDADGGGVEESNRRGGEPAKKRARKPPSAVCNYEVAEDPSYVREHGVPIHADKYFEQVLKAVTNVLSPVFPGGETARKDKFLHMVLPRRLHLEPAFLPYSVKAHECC
Outline: (§1)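 Purified viral or human DNA polymerase; incorporation of 3H-labeled nucleotide into template-primer measured by scintillation proximity.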

[2] = Inhibition of HSV1 DNA polymerase by scintillation proximity assay; set-up: species or system Human alphaherpesvirus 1; outline: as §1
[3] = Inhibition of VZV DNA polymerase by scintillation proximity assay; set-up: species or system Human alphaherpesvirus 3; outline: as §1
[4] = Aqueous solubility of the compound; assay type: physicochemical
[5] = Oral bioavailability in dog at 15 mg/kg; assay type: ADME, organism-based, Canis lupus familiaris; details: in vivo
[6] = Cytotoxicity against HFF cells after 3 days; assay type: cell-based; details: human
Outline: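 Subconfluent replicating HFF monolayers exposed to compound for 3 days; viability scored by microscopic evaluation and quantitative neutral red dye uptake; CC50 from a single determination.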

[7] = Inhibition of EBV DNA polymerase by T7 quick-coupled transcription-translation system; set-up: species or system human gammaherpesvirus 4
Outline: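 EBV polymerase plus BMRF-1 in 50 mM Tris pH 8, 70 mM NH4SO4, 10 mM MgCl2, dCTP/dTTP/dGTP, 0.5 µCi 32P-dATP, 100 µg/mL activated calf thymus DNA; compound added before enzyme, 1% final DMSO; 30 min at 37 °C; TCA precipitation onto glass filters, incorporated 32P counted by scintillation.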

Human alphaherpesvirus 3 = assay: Antiviral activity against VZV Webster in HFF cells by plaque reduction assay; assay type: functional, organism-based; details: Human alphaherpesvirus 3, Webster
[8] = Inhibition of human DNA polymerase gamma by scintillation proximity assay; outline: as §1
[9] = Inhibition of human DNA polymerase delta by scintillation proximity assay; outline: as §1
[10] = Inhibition of human DNA polymerase alpha by scintillation proximity assay; outline: as §1
Human gammaherpesvirus 4 = assay: Antiviral activity against EBV in GG68 cells after 72 hrs; assay type: functional, organism-based; details: human gammaherpesvirus 4, GG68, 72 h
Outline: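 GG68 cells induced into lytic replication with 40 ng/mL TPA plus 4 mM n-butyric acid; compound added at 0.5% final DMSO; 72 h at 37 °C, then cells lysed and DNA harvested.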

[11] = Oral bioavailability in rat at 15 mg/kg; assay type: ADME, organism-based; details: in vivo
Human alphaherpesvirus 1 = assay: Antiviral activity against HSV1 KOS in Vero cells by plaque reduction assay; assay type: functional, organism-based; details: Human alphaherpesvirus 1, KOS

Row | Structure (SMILES) | IC50 (Human betaherpesvirus 5) [nM] | IC50 [1] [nM] | also measured
1 | CN(Cc1cc2c(=O)c(C(=O)NCc3ccc(Cl)cc3)cn(C)c2s1)CC(O)c1ccccc1 (centres undefined) | 180 | 100 | 
2 | CCN(Cc1cc2c(=O)c(C(=O)NCc3ccc(Cl)cc3)cn(C)c2s1)CC(O)c1ccccc1 (centres undefined) | 450 | 240 | 
3 | CC(C)N(Cc1cc2c(=O)c(C(=O)NCc3ccc(Cl)cc3)cn(C)c2s1)CC(O)c1ccccc1 (centres undefined) | 1600 | 2040 | 
4 | CN(Cc1cc2c(=O)c(C(=O)NCc3ccc(Cl)cc3)cn(C)c2s1)C[C@@H](O)c1ccccc1 |  |  | IC50 [2]: 400 nM; IC50 [3]: 200 nM
5 | CN(Cc1cc2c(=O)c(C(=O)NCc3ccc(Cl)cc3)cn(C)c2s1)C[C@H](O)c1ccccc1 |  | 2550 | IC50 [2]: 10500 nM; IC50 [3]: 5000 nM
6 | CN(Cc1cc2c(=O)c(C(=O)NCc3ccc(F)cc3)cn(C)c2s1)CC(O)c1ccc(F)cc1 (centres undefined) | 200 | 220 | 
7 | CN(Cc1cc2c(=O)c(C(=O)NCc3cccc(Cl)c3)cn(C)c2s1)CC(O)c1ccc(F)cc1 (centres undefined) | 250 | 203 | 
8 | CN(Cc1cc2c(=O)c(C(=O)NCc3cccc(Cl)c3)cn(C)c2s1)CC(O)c1ccccn1 (centres undefined) | 90 | 86 | solubility [4]: 9 µM (≈ 4.47 µg/mL)
9 | CN(Cc1cc2c(=O)c(C(=O)NCc3cccc(Cl)c3)cn(C)c2s1)CC(O)c1cccnc1 (centres undefined) | 60 | 160 | 
10 | CN(Cc1cc2c(=O)c(C(=O)NCc3ccc(Cl)cc3)cn(C)c2s1)CC(O)c1ccc2ccccc2n1 (centres undefined) | 40 | 65 | 
11 | CN(Cc1cc2c(=O)c(C(=O)NCc3ccc(Cl)cc3)cn(C)c2s1)CC(O)c1nccs1 (centres undefined) | 200 | 235 | 
12 | CN(Cc1cc2c(=O)c(C(=O)NCc3ccc(Cl)cc3)cn(C)c2s1)CC(O)c1ncccn1 (centres undefined) | 100 | 100 | 
13 | CN(Cc1cc2c(=O)c(C(=O)NCc3ccc(Cl)cc3)cn(C)c2s1)CC(O)c1cnccn1 (centres undefined) | 65 | 85 | solubility [4]: 72 µM (≈ 35.9 µg/mL)
14 | CC(C)C(O)CN(C)Cc1cc2c(=O)c(C(=O)NCc3ccc(Cl)cc3)cn(C)c2s1 (centres undefined) | > 5000 | 17500 | 
15 | C[C@H](O)CN(C)Cc1cc2c(=O)c(C(=O)NCc3ccc(Cl)cc3)cn(C)c2s1 |  | 35 | 
16 | CN(Cc1cc2c(=O)c(C(=O)NCc3cccc(Cl)c3)cn(C)c2s1)C[C@@H](O)c1ccccn1 | 100 | 61 | bioavailability [5]: 76%; CC50 at 72 h [6]: > 100000 nM; IC50 [7]: 70 nM; IC50 (Human alphaherpesvirus 3): 2 nM; IC50 [8]: > 40000 nM; IC50 [9]: > 40000 nM; IC50 [2]: 76 nM; IC50 [10]: > 40000 nM; IC50 (Human gammaherpesvirus 4): 200 nM; bioavailability [11]: 45%; IC50 [3]: 21 nM; IC50 (Human alphaherpesvirus 1): 3000 nM
17 | Cn1cc(C(=O)NCc2ccc(Cl)cc2)c(=O)c2cc(CNCC(O)c3ccccc3)sc21 (centres undefined) | > 5000 | 8400 | 
18 | CN(Cc1cc2c(=O)c(C(=O)NCc3ccc(Cl)cc3)cn(C)c2s1)C[C@@H](O)c1cnccn1 | 15 | 37 | bioavailability [5]: 66%; CC50 at 72 h [6]: > 100000 nM; IC50 (Human alphaherpesvirus 3): 7 nM; IC50 [8]: > 40000 nM; IC50 [9]: > 40000 nM; IC50 [2]: 76 nM; IC50 [10]: > 40000 nM; bioavailability [11]: 21%; IC50 [3]: 19 nM; IC50 (Human alphaherpesvirus 1): 1600 nM
19 | Cn1cc(C(=O)NCc2ccc(Cl)cc2)c(=O)c2cc(CN(CCO)CC(O)c3ccccc3)sc21 (centres undefined) | 400 | 1580 | 
20 | Cn1cc(C(=O)NCc2ccc(Cl)cc2)c(=O)c2cc(CN(CC(O)c3ccccc3)C3CC3)sc21 (centres undefined) | > 5000 | 8900 | 
21 | CC(O)CN(C)Cc1cc2c(=O)c(C(=O)NCc3ccc(Cl)cc3)cn(C)c2s1 (centres undefined) | 1500 | 3530 | 
22 | Nc1nc2c(ncn2COCCO)c(=O)[nH]1 [ACYCLOVIR] |  |  | CC50 at 72 h [6]: > 100000 nM; IC50 (Human gammaherpesvirus 4): 6900 nM
23 | O=C(O)P(=O)(O)O [FOSCARNET] |  |  | IC50 [8]: < 280 nM
24 | Nc1nc(O)c2ncn(COC(CO)CO)c2n1 [GANCICLOVIR] |  |  | CC50 at 72 h [6]: > 100000 nM

The next lines start with results.

Row | IC50 (Human betaherpesvirus 5) [nM] | IC50 [1] [nM] | Structure (SMILES) | also measured
25 | 85 | 200 | CN(Cc1cc2c(=O)c(C(=O)NCc3ccc(Cl)cc3)cn(C)c2s1)CC(O)c1ccncc1 (centres undefined) | 
26 | 30 | 77 | CN(Cc1cc2c(=O)c(C(=O)NCc3ccc(Cl)cc3)cn(C)c2s1)CC(O)c1ccco1 (centres undefined) | solubility [4]: 0.4 µM (≈ 0.194 µg/mL)
27 | 250 | 175 | CN(Cc1cc2c(=O)c(C(=O)NCc3ccc(Cl)cc3)cn(C)c2s1)CC(O)c1cccs1 (centres undefined) | 
28 | 100 | 66 | CN(Cc1cc2c(=O)c(C(=O)NCc3ccc(Cl)cc3)cn(C)c2s1)CC(O)c1cccc(C#N)c1 (centres undefined) | 
29 | 300 | 315 | CN(Cc1cc2c(=O)c(C(=O)NCc3ccc(Cl)cc3)cn(C)c2s1)CC(O)c1ccc(C#N)cc1 (centres undefined) | 
30 | 20 | 87 | COc1cccc(C(O)CN(C)Cc2cc3c(=O)c(C(=O)NCc4ccc(Cl)cc4)cn(C)c3s2)c1 (centres undefined) | 
31 | 400 | 250 | CN(Cc1cc2c(=O)c(C(=O)NCc3ccc(Cl)cc3)cn(C)c2s1)CC(O)c1ccoc1 (centres undefined) | 
32 | 150 | 12 | CN(Cc1cc2c(=O)c(C(=O)NCc3ccc(Cl)cc3)cn(C)c2s1)CC(O)c1cc2ccccc2o1 (centres undefined) | 
33 | 57 | 100 | CN(Cc1cc2c(=O)c(C(=O)NCc3ccc(Cl)cc3)cn(C)c2s1)CC(O)c1ccc(O)cc1 (centres undefined) | 
